Measured values reported in PMC5164959 (Biochemical pharmacology, 2016).
pIC50, pKi: −log10 of the molar value.

Assays:
DGKι = DGKι (Homo sapiens, UniProt O75912); experiment: Kinase assay with HEK 293T cell homogenate over-expressing DGKι; format: biochemical
5-HTRs = experiment: Agonist functional assays at 5 serotonin receptors; format: cell-based; details: 5 receptors where low Ki values were observed; data not shown
PKC [1] = experiment: PKC activation: phosphorylation of PKC substrates by western blot in HeLa cells; format: cell-based, human; details: 40 μM, 30 min
Outline: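 HeLa cells were grown in DMEM with 5% FBS and treated 30 min with 4 or 40 μM test compound or 100 nM PMA, with or without 1 h pretreatment with 500 nM bisindolylmaleimide II. In separate runs, a 5-HT2AR agonist (10 μM, 6 h) was given with or without 40 μM antagonist. Lysates (50 μg) were immunoblotted for phospho-(Ser) PKC substrates; four independent experiments were quantified.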

5-HT2C = target: T1, 5-HT2C (Homo sapiens, UniProt P28335); experiment: Radioligand competition binding assay; details: read-out: Ki 5-HT2C; Cheng-Prusoff from best-fit IC50
T1 sequence (P28335 33-458): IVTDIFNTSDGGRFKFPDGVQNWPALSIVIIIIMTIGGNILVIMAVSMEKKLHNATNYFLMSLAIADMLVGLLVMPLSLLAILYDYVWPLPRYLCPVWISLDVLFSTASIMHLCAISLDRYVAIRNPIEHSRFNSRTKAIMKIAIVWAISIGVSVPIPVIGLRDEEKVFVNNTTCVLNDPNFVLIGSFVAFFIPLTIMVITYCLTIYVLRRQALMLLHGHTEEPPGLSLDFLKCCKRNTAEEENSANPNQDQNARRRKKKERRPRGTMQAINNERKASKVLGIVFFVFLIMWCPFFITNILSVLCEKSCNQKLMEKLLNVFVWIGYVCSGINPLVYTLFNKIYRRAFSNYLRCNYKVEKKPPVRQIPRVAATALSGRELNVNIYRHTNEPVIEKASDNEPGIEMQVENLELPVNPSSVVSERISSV

5-HT5A = 5-HT5A (Homo sapiens, UniProt P47898); experiment: Radioligand competition binding assay
Outline: (§1)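 Run by the NIMH PDSP as radioligand competition binding assays. The primary screen used 10 μM test compound and reported mean percent inhibition of radioligand binding (n=4); above 50% counted as significant. At those receptors, IC50 values came from non-linear regression of competition binding isotherms and were converted to Ki with the Cheng-Prusoff equation.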

5-HT6 = 5-HT6 (Homo sapiens, UniProt P50406); experiment: Radioligand competition binding assay
Outline: as §1

5-HT3 = 5-HT3 (Homo sapiens, UniProt P46098); experiment: Radioligand competition binding assay; details: 10 μM test compound, n=4
Outline: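 Run by the NIMH PDSP as a radioligand competition binding primary screen. Test compounds were applied at 10 μM, and the read-out was mean percent inhibition of radioligand binding (n=4).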

5-HT7 = 5-HT7 (Homo sapiens, UniProt P34969); experiment: Radioligand competition binding assay
Outline: as §1

DGKδ = DGKδ (Homo sapiens, UniProt Q16760); experiment: Kinase assay with HEK 293T cell homogenate over-expressing DGKδ; format: biochemical; details: 20 μM inhibitor, dioleoyl DAG liposomes
Outline: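 Reactions without CaCl2 contained 5 μg homogenate, 2 mM liposomes (10 mol% dioleoyl DAG, 40 mol% PS, 50 mol% PC), buffer B, 1 mM DTT and [γ32P]-ATP, 20 min at 30°C. Test compound was added from DMSO. Extracted 32P-lipid was counted, GFP-lysate normalized, and expressed as percent of DMSO control.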

PKC [2] = experiment: PKC activation: phosphorylation of PKC substrates by western blot in U87 cells; format: cell-based, human; details: treatment for 30 min
Outline: (§2)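 Glioblastoma cells were treated 30 min with 4 or 40 μM test compound or 100 nM PMA, with or without 1 h pretreatment with 500 nM bisindolylmaleimide II. Cleared Triton lysates (50 μg) were run on 8.75% SDS-PAGE and probed with phospho-(Ser) PKC substrate antibody, detected by alkaline phosphatase chemiluminescence. Three independent experiments were quantified.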

DGKβ = details: 30 μM R59022; cited from earlier work
5-HT1A = target: T2, 5-HT1A (Homo sapiens, UniProt P08908); experiment: Radioligand competition binding assay
T2 sequence (P08908 1-422): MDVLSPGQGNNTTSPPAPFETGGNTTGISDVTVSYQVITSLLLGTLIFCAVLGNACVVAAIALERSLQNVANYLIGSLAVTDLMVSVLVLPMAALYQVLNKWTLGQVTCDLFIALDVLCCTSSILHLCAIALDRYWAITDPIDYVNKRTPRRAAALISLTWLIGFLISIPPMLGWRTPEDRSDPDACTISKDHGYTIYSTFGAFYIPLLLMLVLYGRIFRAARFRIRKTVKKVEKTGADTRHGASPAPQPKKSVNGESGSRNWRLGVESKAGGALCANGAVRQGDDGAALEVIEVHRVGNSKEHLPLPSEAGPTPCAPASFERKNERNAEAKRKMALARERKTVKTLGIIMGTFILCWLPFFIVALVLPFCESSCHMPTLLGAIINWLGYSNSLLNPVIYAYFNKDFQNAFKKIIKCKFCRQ

PKC [3] = experiment: PKC activation: phosphorylation of PKC substrates by western blot in U251 cells; format: cell-based, human; details: treatment for 30 min
Outline: as §2

DGKγ = details: 30 μM R59022; cited from earlier work
DGKε = details: cited from earlier work
5-HT1B = 5-HT1B (Homo sapiens, UniProt P28222); experiment: Radioligand competition binding assay
Outline: as §1

DGKα = DGKα (Rattus norvegicus, UniProt P51556); experiment: Kinase assay with HEK 293T cell homogenate over-expressing DGKα; format: biochemical
Outline: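 Each reaction held 5 μg homogenate protein, 2 mM extruded PC:PS:DAG liposomes (10 mol% dioleoyl, dioctanoyl or stearoyl-arachidonoyl DAG), buffer B, 1 mM DTT, 1 mM CaCl2 and 1 mM [γ32P]-ATP, run 20 min at 30°C. Test compounds came from DMSO stocks. 32P-PA was counted, normalized to GFP lysate and to DMSO control; IC50 from log[inhibitor] versus normalized response.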

Chain of DGKα (P51556 whole entry): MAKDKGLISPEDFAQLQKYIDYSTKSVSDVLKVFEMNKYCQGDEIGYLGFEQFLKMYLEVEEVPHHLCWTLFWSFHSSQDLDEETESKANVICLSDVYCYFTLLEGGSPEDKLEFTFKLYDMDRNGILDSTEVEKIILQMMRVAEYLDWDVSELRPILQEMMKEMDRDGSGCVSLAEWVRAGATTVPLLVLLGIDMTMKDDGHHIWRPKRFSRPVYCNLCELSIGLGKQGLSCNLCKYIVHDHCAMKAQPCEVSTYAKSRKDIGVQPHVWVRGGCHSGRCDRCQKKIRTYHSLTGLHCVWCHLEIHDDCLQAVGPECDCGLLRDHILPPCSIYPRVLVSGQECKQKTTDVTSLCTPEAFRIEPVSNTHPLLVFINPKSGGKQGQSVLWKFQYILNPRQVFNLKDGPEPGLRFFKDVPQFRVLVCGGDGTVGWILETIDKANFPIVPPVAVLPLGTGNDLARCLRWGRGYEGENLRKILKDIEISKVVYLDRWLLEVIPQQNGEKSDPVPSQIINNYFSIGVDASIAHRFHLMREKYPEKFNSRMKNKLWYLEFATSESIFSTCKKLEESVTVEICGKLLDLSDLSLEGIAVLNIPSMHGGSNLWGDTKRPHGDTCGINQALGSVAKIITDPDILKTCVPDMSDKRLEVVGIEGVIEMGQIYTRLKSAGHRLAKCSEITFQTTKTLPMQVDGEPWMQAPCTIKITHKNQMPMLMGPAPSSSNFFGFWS
Chain of DGKι (O75912 1-1065 isoform O75912-1): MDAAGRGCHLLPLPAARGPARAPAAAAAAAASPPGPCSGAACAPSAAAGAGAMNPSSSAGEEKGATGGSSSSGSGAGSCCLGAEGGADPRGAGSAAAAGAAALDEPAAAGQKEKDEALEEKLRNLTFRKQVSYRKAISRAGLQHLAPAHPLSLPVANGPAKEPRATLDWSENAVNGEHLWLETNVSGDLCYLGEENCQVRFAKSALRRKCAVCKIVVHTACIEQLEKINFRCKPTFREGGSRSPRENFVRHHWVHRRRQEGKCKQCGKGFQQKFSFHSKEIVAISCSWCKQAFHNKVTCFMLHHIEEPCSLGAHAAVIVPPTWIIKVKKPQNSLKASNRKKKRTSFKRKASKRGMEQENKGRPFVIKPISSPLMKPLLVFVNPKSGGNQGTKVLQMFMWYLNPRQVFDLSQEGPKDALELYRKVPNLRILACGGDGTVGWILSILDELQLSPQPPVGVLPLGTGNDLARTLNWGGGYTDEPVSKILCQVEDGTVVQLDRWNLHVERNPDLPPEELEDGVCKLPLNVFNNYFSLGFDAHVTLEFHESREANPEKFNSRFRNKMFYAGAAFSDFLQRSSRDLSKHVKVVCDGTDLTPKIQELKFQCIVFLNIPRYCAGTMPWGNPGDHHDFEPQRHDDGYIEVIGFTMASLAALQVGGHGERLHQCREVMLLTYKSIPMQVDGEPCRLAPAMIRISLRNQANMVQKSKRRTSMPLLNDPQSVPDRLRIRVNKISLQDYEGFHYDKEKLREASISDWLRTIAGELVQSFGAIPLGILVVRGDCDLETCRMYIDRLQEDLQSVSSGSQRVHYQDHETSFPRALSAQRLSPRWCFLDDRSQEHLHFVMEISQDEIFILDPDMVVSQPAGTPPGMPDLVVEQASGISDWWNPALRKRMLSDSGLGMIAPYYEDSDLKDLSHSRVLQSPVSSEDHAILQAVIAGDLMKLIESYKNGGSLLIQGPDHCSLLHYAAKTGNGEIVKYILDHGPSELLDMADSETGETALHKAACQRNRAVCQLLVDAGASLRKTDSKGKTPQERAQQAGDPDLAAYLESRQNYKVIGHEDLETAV
Chain of 5-HT1B (P28222 whole entry, species assumed): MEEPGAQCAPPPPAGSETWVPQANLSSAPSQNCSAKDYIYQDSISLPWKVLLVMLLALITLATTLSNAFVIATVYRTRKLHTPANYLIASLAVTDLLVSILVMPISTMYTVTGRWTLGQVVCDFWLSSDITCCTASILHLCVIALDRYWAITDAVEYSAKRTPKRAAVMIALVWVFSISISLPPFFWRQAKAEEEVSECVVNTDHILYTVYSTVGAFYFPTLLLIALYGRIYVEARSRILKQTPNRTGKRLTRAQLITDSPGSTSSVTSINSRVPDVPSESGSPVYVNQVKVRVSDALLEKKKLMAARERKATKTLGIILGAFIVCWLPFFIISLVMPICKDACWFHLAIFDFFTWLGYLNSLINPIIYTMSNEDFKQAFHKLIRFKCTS
Chain of 5-HT7 (P34969 whole entry, species assumed): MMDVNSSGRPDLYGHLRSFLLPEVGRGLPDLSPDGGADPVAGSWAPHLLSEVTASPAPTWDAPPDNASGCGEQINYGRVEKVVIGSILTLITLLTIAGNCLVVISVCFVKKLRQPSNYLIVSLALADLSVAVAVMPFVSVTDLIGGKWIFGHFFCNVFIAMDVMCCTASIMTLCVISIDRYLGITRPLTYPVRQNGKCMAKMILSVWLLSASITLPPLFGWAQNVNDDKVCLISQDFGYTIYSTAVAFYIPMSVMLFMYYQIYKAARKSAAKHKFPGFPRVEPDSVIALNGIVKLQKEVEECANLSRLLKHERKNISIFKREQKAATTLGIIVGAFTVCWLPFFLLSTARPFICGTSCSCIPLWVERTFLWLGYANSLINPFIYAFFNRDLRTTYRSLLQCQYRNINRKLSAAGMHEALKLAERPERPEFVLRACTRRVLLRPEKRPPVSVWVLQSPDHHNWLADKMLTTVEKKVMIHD
Chain of 5-HT6 (P50406 whole entry, species assumed): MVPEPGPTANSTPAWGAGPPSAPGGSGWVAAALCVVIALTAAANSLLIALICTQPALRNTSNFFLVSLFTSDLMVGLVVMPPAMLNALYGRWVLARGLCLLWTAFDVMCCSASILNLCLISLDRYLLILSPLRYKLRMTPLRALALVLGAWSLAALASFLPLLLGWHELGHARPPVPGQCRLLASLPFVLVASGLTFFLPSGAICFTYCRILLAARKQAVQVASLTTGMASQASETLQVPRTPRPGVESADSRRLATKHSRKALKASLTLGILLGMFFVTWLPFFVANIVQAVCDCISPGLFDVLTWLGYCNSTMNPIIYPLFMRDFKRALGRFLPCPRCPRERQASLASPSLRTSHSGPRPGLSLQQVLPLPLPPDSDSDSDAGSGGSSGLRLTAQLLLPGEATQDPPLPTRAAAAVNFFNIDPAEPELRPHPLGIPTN
Chain of 5-HT5A (P47898 whole entry, species assumed): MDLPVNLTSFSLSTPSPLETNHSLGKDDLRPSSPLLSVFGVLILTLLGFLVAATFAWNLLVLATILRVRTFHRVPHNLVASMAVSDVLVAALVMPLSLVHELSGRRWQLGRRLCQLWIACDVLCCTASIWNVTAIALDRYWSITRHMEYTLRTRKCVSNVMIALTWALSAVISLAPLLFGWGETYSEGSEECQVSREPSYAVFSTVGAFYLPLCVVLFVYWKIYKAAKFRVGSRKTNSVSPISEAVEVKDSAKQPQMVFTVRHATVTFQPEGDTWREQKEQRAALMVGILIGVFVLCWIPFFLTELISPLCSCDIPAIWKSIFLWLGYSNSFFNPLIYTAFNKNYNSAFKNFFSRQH
Chain of 5-HT3 (P46098 24-478, species assumed): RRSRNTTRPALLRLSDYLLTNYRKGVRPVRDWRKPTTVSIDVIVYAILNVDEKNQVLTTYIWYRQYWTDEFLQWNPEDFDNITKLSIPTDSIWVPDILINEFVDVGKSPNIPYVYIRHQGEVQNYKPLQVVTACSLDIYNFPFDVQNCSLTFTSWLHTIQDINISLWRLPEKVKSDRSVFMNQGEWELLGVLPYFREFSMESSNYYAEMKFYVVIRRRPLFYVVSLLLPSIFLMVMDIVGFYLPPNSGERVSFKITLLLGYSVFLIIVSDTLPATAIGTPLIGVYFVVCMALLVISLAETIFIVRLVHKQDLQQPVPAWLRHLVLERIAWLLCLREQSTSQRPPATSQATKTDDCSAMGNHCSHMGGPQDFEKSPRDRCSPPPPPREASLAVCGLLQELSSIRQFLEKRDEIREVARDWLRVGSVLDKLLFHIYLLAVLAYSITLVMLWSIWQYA

Cc1nc2sccn2c(=O)c1CCN1CCC(=C(c2ccccc2)c2ccc(F)cc2)CC1 [R59022]
Activity of DGKι, percent of control (DGKι; 20 μM inhibitor, dioleoyl DAG liposomes, cell homogenate): not detectably inhibited | IC50 for DGKι relative to IC50 for DGKα (DGKι; fold higher than IC50 for DGKα): 2–3 fold | pIC50 (DGKι; read-out: IC50 for DGKι, cell homogenate, 1 mM ATP, 10 mol% DAG): ~4.22 | Agonist activity at 5-HTRs (5-HTRs): very low to no activity | Increase in phosphorylation of PKC downstream targets (PKC [1]): about 2.5 fold | pKi (5-HT2C): 9.10 | Percent Inhibition of Binding 5-HT5A (5-HT5A; 10 μM test compound, n=4): 92.0% | pKi (5-HT5A; read-out: Ki 5-HT5A, Cheng-Prusoff from best-fit IC50): 7.74 | Percent Inhibition of Binding 5-HT6 (5-HT6; 10 μM test compound, n=4): 96.9% | pKi (5-HT6; read-out: Ki 5-HT6, Cheng-Prusoff from best-fit IC50): 7.26 | Percent Inhibition of Binding 5-HT3 (5-HT3): 10.9% | Percent Inhibition of Binding 5-HT7 (5-HT7; 10 μM test compound, n=4): 98.5% | pKi (5-HT7; read-out: Ki 5-HT7, Cheng-Prusoff from best-fit IC50): 7.85 | Activity of DGKδ, percent of control (DGKδ): not detectably inhibited | Activation of PKC (PKC [2]): activate PKC | Inhibition of DGKβ (DGKβ): did not inhibit | Percent Inhibition of Binding 5-HT1A (5-HT1A; 10 μM test compound, n=4): 82.4% | pKi (5-HT1A; read-out: Ki 5-HT1A, Cheng-Prusoff from best-fit IC50): 6.39 | Activation of PKC (PKC [3]): not in U251 cells | Inhibition of DGKγ (DGKγ): did not inhibit | Inhibition of DGKε (DGKε): reported to inhibit | Percent Inhibition of Binding 5-HT1B (5-HT1B; 10 μM test compound, n=4): 83.5% | pKi (5-HT1B; read-out: Ki 5-HT1B, Cheng-Prusoff from best-fit IC50): 6.18 | Activity of DGKα, percent of control (DGKα; 20 μM inhibitor, liposomes with dioleoyl DAG, cell homogenate): decreased by about half | Potency against DGKα with other DAG species (DGKα; 20 μM, liposomes containing dioctanoyl or stearoyl arachidonoyl DAG): similarly potent | pIC50 (DGKα; read-out: IC50 for DGKα, cell homogenate, 1 mM ATP, 10 mol% DAG): ~4.60
